Source: ChEMBL document CHEMBL3091366, “New 5-Aryl-1H-imidazoles display in vitro antitumor activity against apoptosis-resistant cancer models, including melanomas, through mitochondrial targeting” (J Med Chem, 2013)
The source made the active and inactive calls. The rule behind the calls is not given here.

Key:
SK-MEL-28 [1] = experiment: Effect on oxygen consumption in human SK-MEL-28 cells at 10 uM by oxygraphic analysis; assay type: functional, cell-based
Procedure, shortened: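 Compound added directly at 10 µM to the oxygraph chamber holding SKMEL-28 cells; ROUTINE respiration recorded by Clark-electrode high-resolution respirometry at 37 °C in phenol red-free DMEM with glucose 1 g/L and pyruvate 110 mg/L, with stirring.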

SK-MEL-28 [2] = experiment: Induction of ROS production in human SK-MEL-28 cells at 5 uM by DCFH-DA staining-based flow cytometry; assay type: functional, cell-based; conditions: TDE = time-dependent effect
Procedure, shortened: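 SKMEL-28 cells exposed to 5 µM over a time course, washed twice, stained 1 h at 37 °C with 20 µM DCFH-DA in phenol red-free RPMI, washed twice, trypsinized; ROS-driven probe oxidation read as fluorescence by flow cytometry. Run once in quadruplicate; mean ± SEM.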

SK-MEL-28 [3] = experiment: Increase in cell size of human SK-MEL-28 cells at 5 uM after 24 hrs by MitoTracker Green FM-based fluorescence microscopic analysis; assay type: functional
Procedure, shortened: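 SKMEL-28 cells seeded on glass coverslips 48 h before treatment at 5 µM (3 to 48 h); two washes, mitochondria stained with 100 nM MitoTracker Green FM in phenol red-free RPMI for 30 min, rinsed twice, viewed by fluorescence microscopy. Three coverslips per condition.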

MDA-MB-468 = experiment: Cytotoxicity against human MDA-MB-468 cells assessed as residual growth at 10 uM; assay type: functional
[4] = Cytotoxicity against human Hs578T cells assessed as residual growth at 10 uM; assay type: functional, Hs-578T
MCF7 [5] = experiment: Cytotoxicity against human MCF7 cells assessed as residual growth at 10 uM; assay type: functional
DU-145 = experiment: Cytotoxicity against human DU145 cells assessed as residual growth at 10 uM; assay type: functional
PC-3 = experiment: Cytotoxicity against human PC3 cells assessed as residual growth at 10 uM; assay type: functional
ACHN = experiment: Cytotoxicity against human ACHN cells assessed as residual growth at 10 uM; assay type: functional
A498 = experiment: Cytotoxicity against human A498 cells assessed as residual growth at 10 uM; assay type: functional
786-0 = experiment: Cytotoxicity against human 786-0 cells assessed as residual growth at 10 uM; assay type: functional
[6] = Cytotoxicity against human NCI-ADR-RES cells assessed as residual growth at 10 uM; assay type: functional
[7] = Cytotoxicity against human OVCAR5 cells assessed as residual growth at 10 uM; assay type: functional, OVCAR-5
OVCAR-8 = experiment: Cytotoxicity against human OVCAR8 cells assessed as residual growth at 10 uM; assay type: functional
IGROV-1 = experiment: Cytotoxicity against human IGROV1 cells assessed as residual growth at 10 uM; assay type: functional
[8] = Cytotoxicity against human UACC257 cells assessed as residual growth at 10 uM; assay type: functional, UACC-257
SK-MEL-28 [9] = experiment: Cytotoxicity against human SK-MEL-28 cells assessed as residual growth at 10 uM; assay type: functional
Malme-3M = experiment: Cytotoxicity against human MALME-3M cells assessed as residual growth at 10 uM; assay type: functional
LOX IMVI = experiment: Cytotoxicity against human LOXIMVI cells assessed as residual growth at 10 uM; assay type: functional
U-251 = experiment: Cytotoxicity against human U251 cells assessed as residual growth at 10 uM; assay type: functional
SNB-19 = experiment: Cytotoxicity against human SNB19 cells assessed as residual growth at 10 uM; assay type: functional
SF-295 = experiment: Cytotoxicity against human SF295 cells assessed as residual growth at 10 uM; assay type: functional
SF-268 = experiment: Cytotoxicity against human SF268 cells assessed as residual growth at 10 uM; assay type: functional
HT-29 = experiment: Cytotoxicity against human HT-29 cells assessed as residual growth at 10 uM; assay type: functional
HCT-15 = experiment: Cytotoxicity against human HCT15 cells assessed as residual growth at 10 uM; assay type: functional
HCT-116 = experiment: Cytotoxicity against human HCT116 cells assessed as residual growth at 10 uM; assay type: functional
HCC 2998 = experiment: Cytotoxicity against human HCC2998 cells assessed as residual growth at 10 uM; assay type: functional
COLO 205 = experiment: Cytotoxicity against human COLO205 cells assessed as residual growth at 10 uM; assay type: functional
NCI-H460 = experiment: Cytotoxicity against human NCI-H460 cells assessed as residual growth at 10 uM; assay type: functional
NCI-H322M = experiment: Cytotoxicity against human NCI-H322M cells assessed as residual growth at 10 uM; assay type: functional
HOP-92 = experiment: Cytotoxicity against human HOP92 cells assessed as residual growth at 10 uM; assay type: functional
HOP-62 = experiment: Cytotoxicity against human HOP62 cells assessed as residual growth at 10 uM; assay type: functional
[10] = Cytotoxicity against human EKVX cells assessed as residual growth at 10 uM; assay type: functional
MOLT-4 = experiment: Cytotoxicity against human MOLT4 cells assessed as residual growth at 10 uM; assay type: functional
HL-60(TB) = experiment: Cytotoxicity against human HL-60(TB) cells assessed as residual growth at 10 uM; assay type: functional
CCRF-CEM = experiment: Cytotoxicity against human CCRF-CEM cells assessed as residual growth at 10 uM; assay type: functional
SK-MEL-28 [11] = experiment: Cytostatic activity against apoptotic-resistant human SK-MEL-28 cells assessed as increase in cell size at 5 uM after 72 hrs by quantitative videomicroscopy; assay type: functional, cell-based
Procedure, shortened: (§1)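 SK-MEL-28 cells exposed to 5 µM for 24, 48 and 72 h. Cell cycle was read by flow cytometry with propidium iodide plus TUNEL double staining (APO-Direct kit), in quadruplicate. Videomicroscopy photographed each field every 4 min over 72 h. Global growth is cells at a time point divided by cells at time 0; the treated/control ratio gives GGR. Cell death was judged from morphology. Run twice, in triplicate and in quadruplicate.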

SK-MEL-28 [12] = experiment: Cytostatic activity against apoptotic-resistant human SK-MEL-28 cells assessed as growth inhibition at 5 uM after 48 to 72 hrs by quantitative videomicroscopy; assay type: functional; conditions: read-out: GI; procedure, shortened: as §1
[13] = Cytotoxicity against HLF cells assessed as growth inhibition after 72 hrs by MTT-based colorimetric assay; assay type: cell-based; conditions: Homo sapiens
Procedure, shortened: (§2)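 MTT colorimetric assay, 72 h exposure to the fumarate salt. Read-out is reduction of MTT to formazan by living cells. IC50 is the concentration that reduces the whole cell population by 50%. Six replicates per condition. Where compounds were not tested on every line, apoptosis-sensitive lines were PC3, MCF-7, LoVo and B16F10, and apoptosis-resistant lines were U373, T98G, A549 and SK-MEL-28.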

MCF7 [14] = experiment: Cytotoxicity against apoptotic-sensitive human MCF7 cells assessed as growth inhibition after 72 hrs by MTT-based colorimetric assay; assay type: functional, cell-based; conditions: Homo sapiens, MCF7, 72 h; procedure, shortened: as §2
T98G = experiment: Cytotoxicity against apoptotic-resistant human T98G cells assessed as growth inhibition after 72 hrs by MTT-based colorimetric assay; assay type: functional, cell-based; conditions: Homo sapiens, T98G, 72 h; procedure, shortened: as §2
[15] = Cytotoxicity against apoptotic-resistant human U373 cells assessed as growth inhibition after 72 hrs by MTT-based colorimetric assay; assay type: functional, cell-based, U-373MG ATCC; conditions: Homo sapiens, U373 MG, 72 h; procedure, shortened: as §2

## C=CCCCCOc1ccccc1-c1cnc(OCCCCC=C)n1C
SK-MEL-28 [1]
  Activity: inactive
SK-MEL-28 [2]
  Activity: tde
SK-MEL-28 [3]
  Activity: Active
MDA-MB-468
  Activity: 25.48%
[4]
  Activity: 66.38%
MCF7 [5]
  Activity: 42.18%
DU-145
  Activity: 92.64%
PC-3
  Activity: 73.54%
ACHN
  Activity: 84.54%
A498
  Activity: 51.15%
786-0
  Activity: 106.84%
[6]
  Activity: 30.38%
[7]
  Activity: 95.17%
OVCAR-8
  Activity: 83.91%
IGROV-1
  Activity: 62.95%
[8]
  Activity: 66.63%
SK-MEL-28 [9]
  Activity: 73.36%
Malme-3M
  Activity: 62.83%
LOX IMVI
  Activity: 69.06%
U-251
  Activity: 68.59%
SNB-19
  Activity: 91.08%
SF-295
  Activity: 70.07%
SF-268
  Activity: 79.65%
HT-29
  Activity: 18.11%
HCT-15
  Activity: 52.21%
HCT-116
  Activity: 61.02%
HCC 2998
  Activity: 61.08%
COLO 205
  Activity: 46.04%
NCI-H460
  Activity: 55.6%
NCI-H322M
  Activity: 71.99%
HOP-92
  Activity: 75.18%
HOP-62
  Activity: 77.15%
[10]
  Activity: 85.23%
MOLT-4
  Activity: 91.38%
HL-60(TB)
  Activity: 66.52%
CCRF-CEM
  Activity: 80.85%
SK-MEL-28 [11]
  Activity: Active
SK-MEL-28 [12]
  inhibition of growth at 5 µM: 50%
[13]
  IC50: 22 µM
MCF7 [14]
  IC50: 5 µM
T98G
  IC50: 4 µM
[15]
  IC50: 7 µM
